# Experimental data: PMC2934894 (Biochemical pharmacology, 2010)
# Read-outs that look alike come from different tables or passages of the source.
# Tests used:
# ERα/β heterodimer = ERα/β heterodimer (Homo sapiens, UniProt P03372+Q92731); test: BRET assay, ERα/β heterodimerization in transfected HEK293 cells; format: cell-based; details: 1 hour
# Summary of the method: (§1)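 HEK293 cells batch-transfected in phenol red free DMEM + 5% SFS with fusion pairs: ERα-RLuc + ERα-YFP (α/α), RLuc-ERβ + YFP-ERβ (β/β) or ERα-RLuc + YFP-ERβ (α/β). RLuc-only cells were included for the correction factor. After 24 h, cells were trypsinized and replated at 10,000/well in PBS. Compound was applied for 1 h, then coelenterazine h was added. Emission was read at 470/530 nm; BRET ratio; triplicates; E2 positive, DMSO negative control.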
# ERβ/β homodimer = ERβ/β homodimer (Homo sapiens, UniProt Q92731); test: BRET assay, ERβ/β homodimerization in transfected HEK293 cells; format: cell-based; details: 100 μM purified compound
# Summary of the method: as §1
# HC11 cells [1] = test: MTT assay for cellular metabolic activity, HC11; format: cell-based, mouse; details: inhibition retained in the presence of ICI 182,780
# ERβ [2] = biological target: T1, ERβ (Homo sapiens, UniProt Q92731); test: HEK293 ERE-luciferase reporter assay, ERβ alone; format: cell-based; details: HEK293, 24 hours with ligand, 10 μM and 100 μM
# PC3 cells [3] = details: vs DMSO
# ERα [4] = biological target: T2, ERα (Homo sapiens, UniProt P03372); test: Fluorescence Polarization Competition Binding Assay, ERα; details: read-out: Ki for binding to ERα; correlated from IC50, FP competition
# Summary of the method: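 Competitive fluorescence polarization used purified ERα from a commercial kit. Compound was tenfold serially diluted in screening buffer (down to 10 pM final), DMSO below 1%. It was mixed with ERα (15 nM final) and Fluormone tracer (1 nM final). Incubation was 2 h in the dark at room temperature, then polarization was read in glass tubes.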
# ERα [5] = biological target: T2, ERα; test: HEK293 ERE-luciferase reporter assay, ERα alone; format: cell-based; details: HEK293, 24 hours with ligand, 10 μM and 100 μM
# Summary of the method: (§2)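 HEK293 cells were batch-transfected per well with 2.5 ng of each ER (ERα alone or ERα + ERβ) plus 50 ng tk-ERE-luc. After 48 h expression, cells were exposed to ligands for 24 h and lysed. Firefly luciferase luminescence was measured and normalized to β-galactosidase luminescence in the same well.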
# PC3 cells [6] = test: MTT assay for cellular metabolic activity, PC3; format: cell-based, human; details: inhibition retained in the presence of ICI 182,780
# ERβ [7] = biological target: T1, ERβ; test: Fluorescence Polarization Competition Binding Assay, ERβ
# ERα + ERβ = test: HEK293 ERE-luciferase reporter assay, ERα + ERβ; format: cell-based
# Summary of the method: as §2
# HC11 cells [8] = details: HC11, 10 μM synthetic compound, vs DMSO, p= 0.06
# ERα/α homodimer = biological target: T3, ERα/α homodimer (Homo sapiens, UniProt P03372); test: BRET assay, ERα/α homodimerization in transfected HEK293 cells; format: cell-based; details: 100 μM purified compound
# T3 sequence (P03372 1-595) 1: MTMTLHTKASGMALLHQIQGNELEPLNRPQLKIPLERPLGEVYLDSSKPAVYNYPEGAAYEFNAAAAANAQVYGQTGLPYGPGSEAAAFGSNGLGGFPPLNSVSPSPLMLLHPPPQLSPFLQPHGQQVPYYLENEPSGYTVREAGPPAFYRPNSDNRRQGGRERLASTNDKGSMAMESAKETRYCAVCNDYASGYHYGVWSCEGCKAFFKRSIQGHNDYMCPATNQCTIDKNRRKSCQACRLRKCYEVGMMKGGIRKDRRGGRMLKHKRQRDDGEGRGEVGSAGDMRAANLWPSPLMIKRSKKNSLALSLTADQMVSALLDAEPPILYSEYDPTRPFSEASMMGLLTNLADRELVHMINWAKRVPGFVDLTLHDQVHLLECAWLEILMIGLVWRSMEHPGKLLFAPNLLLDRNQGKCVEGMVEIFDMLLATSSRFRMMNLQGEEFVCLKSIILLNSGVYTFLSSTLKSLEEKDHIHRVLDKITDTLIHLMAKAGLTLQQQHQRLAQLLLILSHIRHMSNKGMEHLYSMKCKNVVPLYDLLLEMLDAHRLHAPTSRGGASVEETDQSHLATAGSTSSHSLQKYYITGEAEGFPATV
# T3 sequence (P03372 1-595) 2: T3 sequence (P03372 1-595) 1
# Summary of the method: as §1
# T1 sequence (Q92731 whole entry): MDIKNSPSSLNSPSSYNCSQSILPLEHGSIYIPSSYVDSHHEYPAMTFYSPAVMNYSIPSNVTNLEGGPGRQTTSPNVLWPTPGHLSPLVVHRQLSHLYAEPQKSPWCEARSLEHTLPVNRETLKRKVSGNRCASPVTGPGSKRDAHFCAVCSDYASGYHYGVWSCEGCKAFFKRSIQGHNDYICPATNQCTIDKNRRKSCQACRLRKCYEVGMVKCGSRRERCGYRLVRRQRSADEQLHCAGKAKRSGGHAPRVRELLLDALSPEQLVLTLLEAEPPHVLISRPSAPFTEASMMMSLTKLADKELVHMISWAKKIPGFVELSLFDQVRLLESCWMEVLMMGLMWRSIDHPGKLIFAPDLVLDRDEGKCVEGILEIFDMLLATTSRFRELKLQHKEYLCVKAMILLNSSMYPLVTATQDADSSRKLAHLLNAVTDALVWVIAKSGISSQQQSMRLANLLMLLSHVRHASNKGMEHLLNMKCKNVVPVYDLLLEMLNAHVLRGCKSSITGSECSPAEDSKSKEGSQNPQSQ
# Sequence of ERα/β heterodimer (Q92731 whole entry, one chain of several, the tested form may be a part): as the sequence (Q92731 whole entry) above
# Sequence of ERβ/β homodimer (Q92731 whole entry): as above
# Sequence of ERβ/β homodimer (Q92731 whole entry): as above
Compound,induction for ERα/β heterodimers (BRET ratio) (ERα/β heterodimer; 10 μM purified compound) [fold],increase in ERα/β heterodimerization (BRET ratio) (ERα/β heterodimer; 100 μM purified compound) [fold],induction of ERβ/β homodimer (BRET ratio) (ERβ/β homodimer),cell proliferation (MTT metabolic activity) (HC11 cells [1]),transcriptional activity of ERβ alone (ERE-luciferase) (ERβ [2]),"cell number (PC3 cells [3]; PC3, 10 μM synthetic compound, p= 0.03)","cell number (PC3 cells [3]; PC3, 100 μM synthetic compound, p=0.002)",Ki (ERα [4]) [µM],transcriptional activity of ERα alone (ERE-luciferase) (ERα [5]),cell proliferation (MTT metabolic activity) (PC3 cells [6]),"binding affinity for ERβ over ERα (ERβ [7]; FP competition binding, ERβ vs ERα) [fold]","Ki (ERβ [7]; read-out: Ki for binding to ERβ, correlated from IC50, FP competition) [µM]","transcriptional activity of ERα + ERβ (ERE-luciferase) (ERα + ERβ; HEK293, 24 hours with ligand, 10 μM and 100 μM)",cell number (HC11 cells [8]),induction of ERα/α homodimer (BRET ratio) (ERα/α homodimer),"effect on actinopolymorphol A-dependent reporter activity (ERα + ERβ; in the presence of ERα + ERβ, HEK293 ERE-luciferase)"
actinopolymorphol A,3,5,less than 1.5 fold,inhibited,found to activate,statistically significant decreases,statistically significant decreases,6.2,not able to activate,inhibited,~2,4.3,found to activate,statistically non-significant decrease,less than 1.5 fold,
"C[C@]12CC[C@@H]3c4ccc(O)cc4C[C@@H](CCCCCCCCC[S+]([O-])CCCC(F)(F)C(F)(F)F)[C@H]3[C@@H]1CC[C@@H]2O (stereo partly shown) [ICI 182,780, reference compound]",,,,,,,,,,,,,,,,completely abrogated
